Columns and labels:
[1] = molecular target: T1, Receptor-type tyrosine-protein kinase FLT3 (Homo sapiens, UniProt P36888); assay: Inhibition of FLT3
T1 sequence (P36888 whole entry): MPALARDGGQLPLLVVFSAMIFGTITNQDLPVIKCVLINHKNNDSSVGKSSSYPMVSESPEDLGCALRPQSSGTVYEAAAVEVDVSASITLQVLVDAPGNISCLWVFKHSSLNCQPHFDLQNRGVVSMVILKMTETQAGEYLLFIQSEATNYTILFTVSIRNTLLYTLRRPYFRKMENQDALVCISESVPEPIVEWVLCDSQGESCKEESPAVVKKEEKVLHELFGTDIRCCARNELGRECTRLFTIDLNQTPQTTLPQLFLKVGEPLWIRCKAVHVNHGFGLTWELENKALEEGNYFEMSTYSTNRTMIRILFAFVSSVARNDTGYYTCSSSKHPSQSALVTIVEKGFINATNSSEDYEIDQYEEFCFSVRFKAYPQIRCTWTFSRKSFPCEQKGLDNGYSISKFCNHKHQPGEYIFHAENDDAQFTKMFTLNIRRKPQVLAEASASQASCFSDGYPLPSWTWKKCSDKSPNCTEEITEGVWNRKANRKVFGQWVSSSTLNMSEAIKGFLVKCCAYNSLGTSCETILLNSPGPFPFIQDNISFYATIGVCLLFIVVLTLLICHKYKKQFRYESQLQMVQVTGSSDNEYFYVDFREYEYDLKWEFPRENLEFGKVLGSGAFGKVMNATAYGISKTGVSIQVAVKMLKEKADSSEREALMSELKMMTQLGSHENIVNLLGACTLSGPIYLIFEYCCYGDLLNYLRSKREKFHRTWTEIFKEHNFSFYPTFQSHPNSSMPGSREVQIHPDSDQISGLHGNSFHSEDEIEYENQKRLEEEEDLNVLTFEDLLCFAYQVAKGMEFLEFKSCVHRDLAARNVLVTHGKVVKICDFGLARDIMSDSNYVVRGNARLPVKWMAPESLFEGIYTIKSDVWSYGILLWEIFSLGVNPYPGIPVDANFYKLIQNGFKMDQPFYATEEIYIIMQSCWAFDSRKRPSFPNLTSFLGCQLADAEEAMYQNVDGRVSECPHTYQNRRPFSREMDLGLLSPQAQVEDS

[2] = molecular target: T2, Serine/threonine-protein kinase Chk1 (Homo sapiens) (UniProt O14757); assay: Inhibition of human CHK1 at 3 uM in presence of 10 uM ATP
T2 sequence (whole entry): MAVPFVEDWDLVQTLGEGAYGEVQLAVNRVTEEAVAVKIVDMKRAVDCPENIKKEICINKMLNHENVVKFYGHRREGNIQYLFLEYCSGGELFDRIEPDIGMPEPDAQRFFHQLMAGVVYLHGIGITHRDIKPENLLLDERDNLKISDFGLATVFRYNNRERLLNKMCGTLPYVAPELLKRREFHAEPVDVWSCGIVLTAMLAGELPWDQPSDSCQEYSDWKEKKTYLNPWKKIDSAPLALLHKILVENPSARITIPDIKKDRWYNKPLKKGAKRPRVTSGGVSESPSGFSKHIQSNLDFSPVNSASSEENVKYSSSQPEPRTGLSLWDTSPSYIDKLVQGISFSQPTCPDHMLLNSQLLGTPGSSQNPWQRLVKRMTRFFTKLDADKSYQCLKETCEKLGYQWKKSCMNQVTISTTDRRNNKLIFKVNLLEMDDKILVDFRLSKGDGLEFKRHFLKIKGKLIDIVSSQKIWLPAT
Summary of the method: (§1)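 Selectivity panel run at a single compound concentration of 3 µM with 10 µM ATP. Read-out is % inhibition of each kinase. Values are averages of duplicate experiments.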

[3] = molecular target: T3, Serine/threonine-protein kinase D1 (Homo sapiens) (UniProt Q15139); assay: Inhibition of human PKC mu at 3 uM in presence of 10 uM ATP; summary of the method: as §1
T3 sequence (whole entry): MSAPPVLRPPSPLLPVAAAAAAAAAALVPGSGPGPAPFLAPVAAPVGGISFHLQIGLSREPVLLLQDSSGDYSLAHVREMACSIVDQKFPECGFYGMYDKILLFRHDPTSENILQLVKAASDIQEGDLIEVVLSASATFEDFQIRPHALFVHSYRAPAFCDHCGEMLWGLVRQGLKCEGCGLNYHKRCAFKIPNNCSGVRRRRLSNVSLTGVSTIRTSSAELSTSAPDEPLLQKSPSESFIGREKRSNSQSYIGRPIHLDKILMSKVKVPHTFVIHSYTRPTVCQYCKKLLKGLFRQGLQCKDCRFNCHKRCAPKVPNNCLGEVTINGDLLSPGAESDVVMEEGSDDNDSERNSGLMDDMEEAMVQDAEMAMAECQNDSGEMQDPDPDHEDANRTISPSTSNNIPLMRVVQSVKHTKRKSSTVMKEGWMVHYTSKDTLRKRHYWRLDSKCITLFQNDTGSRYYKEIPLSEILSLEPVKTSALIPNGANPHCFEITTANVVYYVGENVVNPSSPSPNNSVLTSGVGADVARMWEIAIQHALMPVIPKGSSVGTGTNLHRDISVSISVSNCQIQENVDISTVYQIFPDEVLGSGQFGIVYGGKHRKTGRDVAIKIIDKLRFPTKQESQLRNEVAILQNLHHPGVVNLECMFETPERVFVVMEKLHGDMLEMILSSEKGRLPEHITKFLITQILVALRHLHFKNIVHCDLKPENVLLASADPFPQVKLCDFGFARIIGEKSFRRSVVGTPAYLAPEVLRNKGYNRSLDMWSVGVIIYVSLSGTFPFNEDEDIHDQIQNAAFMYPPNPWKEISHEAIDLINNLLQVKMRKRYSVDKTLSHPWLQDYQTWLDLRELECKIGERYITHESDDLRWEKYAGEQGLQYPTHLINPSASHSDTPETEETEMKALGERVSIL

[4] = molecular target: BDNF/NT-3 growth factors receptor (Homo sapiens) (UniProt Q16620); assay: Inhibition of human TrkB at 3 uM in presence of 10 uM ATP; summary of the method: as §1
Sequence of BDNF/NT-3 growth factors receptor (Homo sapiens) (Q16620 32-822 limits assumed): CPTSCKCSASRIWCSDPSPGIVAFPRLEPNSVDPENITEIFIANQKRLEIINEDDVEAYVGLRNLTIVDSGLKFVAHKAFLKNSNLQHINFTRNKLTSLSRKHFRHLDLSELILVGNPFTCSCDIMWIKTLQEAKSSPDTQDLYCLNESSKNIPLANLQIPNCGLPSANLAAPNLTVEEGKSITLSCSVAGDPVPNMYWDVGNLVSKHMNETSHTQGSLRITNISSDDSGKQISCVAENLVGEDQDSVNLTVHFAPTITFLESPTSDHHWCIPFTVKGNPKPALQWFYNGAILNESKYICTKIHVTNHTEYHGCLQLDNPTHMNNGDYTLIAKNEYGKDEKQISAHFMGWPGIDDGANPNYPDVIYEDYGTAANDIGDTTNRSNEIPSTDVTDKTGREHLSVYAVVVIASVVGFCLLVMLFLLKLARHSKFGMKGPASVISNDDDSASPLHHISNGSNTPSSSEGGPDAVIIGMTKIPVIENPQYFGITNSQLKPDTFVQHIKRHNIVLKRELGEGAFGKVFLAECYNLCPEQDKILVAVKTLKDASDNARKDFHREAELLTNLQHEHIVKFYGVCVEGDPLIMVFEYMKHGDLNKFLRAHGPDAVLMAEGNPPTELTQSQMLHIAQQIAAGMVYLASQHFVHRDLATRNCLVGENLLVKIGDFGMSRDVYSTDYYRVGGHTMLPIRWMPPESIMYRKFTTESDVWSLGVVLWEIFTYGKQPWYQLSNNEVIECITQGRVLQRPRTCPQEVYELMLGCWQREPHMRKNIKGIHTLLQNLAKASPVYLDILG

IC50 [1]: 42 nM
inhibition [2]: -7%
inhibition [3]: 3%
inhibition [4]: 39%
SMILES: COc1ccc(C(=O)Nc2sc3c(c2C(N)=O)CCCC3)cc1OC

Source: ChEMBL document CHEMBL1147807, “Identification of 2-acylaminothiophene-3-carboxamides as potent inhibitors of FLT3” (Bioorg Med Chem Lett, 2006)
